Measured values reported in ChEMBL document CHEMBL5154634, “A Modular Synthetic Route Involving N-Aryl-2-nitrosoaniline Intermediates Leads to a New Series of 3-Substituted Halogenated Phenazine Antibacterial Agents” (J Med Chem, 2021).
In brackets after ≈: the same amount, converted by molar mass. Activity calls are given as the source filed them. No cut-off for these calls is given here.

Experiments:
Staphylococcus aureus [1] = assay: Induction of iron starvation in methicillin-resistant Staphylococcus aureus BAA-1707 biofilms assessed as upregulation of MW0695 gene expression at 1 uM incubated for 4 hrs by RT-qPCR analysis; assay type: functional
Procedure, shortened: (§1)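 MRSA BAA-1707 grown in TSB with 0.5% glucose to OD600 ~0.8–1.0, then biofilms formed 20 h at 37 °C statically in gelatin-coated 24-well plates. Biofilms treated 4 h at 37 °C with compound (1 μM or 1/10 MBEC) or DMSO vehicle. RNA extracted; only RIN ≥7 samples used. One-step SYBR RT-qPCR; ΔCT normalised to ptaA. Three independent experiments.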

[2] = system: Staphylococcus epidermidis; assay: Antibiofilm activity against methicillin-resistant Staphylococcus epidermidis ATCC 35984 biofilms assessed as biofilm eradication incubated for 24 hrs followed by incubation for 24 hrs in fresh medium by Calgary biofilm device assay; assay type: functional
Procedure, shortened: (§2)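 Calgary biofilm device. Mid-log culture diluted 1000-fold in TSB with 0.5% glucose; biofilms grown on pegs 24 h at 37 °C. Pegs washed and challenged with twofold compound dilutions for 24 h at 37 °C, then moved to fresh medium for 24 h. MBEC is the lowest concentration leaving wells non-turbid. At least three independent experiments.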

Staphylococcus aureus [3] = assay: Induction of iron starvation in methicillin-resistant Staphylococcus aureus BAA-1707 biofilms assessed as upregulation of sbnC gene expression at 1 uM incubated for 4 hrs by RT-qPCR analysis; assay type: functional; procedure, shortened: as §1
Staphylococcus aureus [4] = assay: Induction of iron starvation in methicillin-resistant Staphylococcus aureus BAA-1707 biofilms assessed as upregulation of isdB gene expression at 1/10XMBEC incubated for 4 hrs by RT-qPCR analysis; assay type: functional; procedure, shortened: as §1
J774 = assay: Cytotoxicity against mouse J774 cells assessed as reduction in cell viability […] by Alamar blue assay; assay type: toxicity, cell-based
[5] = system: Mycobacterium tuberculosis; assay: Antibacterial activity against Mycobacterium tuberculosis H37Ra ATCC 25177 assessed as bacterial growth inhibition incubated for 7 days by absorbance based analysis; assay type: functional; settings: H37Ra ATCC 25177, 168 h, time 7 day
Procedure, shortened: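 H37Ra grown 2 weeks in Middlebrook 7H9, then diluted to OD600 0.01. Compounds added in twofold dilutions, final 0.024–50 μM, with 0.5% DMSO and streptomycin as positive control. Incubated 7 days at 37 °C. MIC is the lowest concentration with no growth, with OD600 recorded. At least three independent experiments.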

Staphylococcus aureus [6] = assay: Induction of iron starvation in methicillin-resistant Staphylococcus aureus BAA-1707 biofilms assessed as upregulation of MW0695 gene expression at 1/10XMBEC incubated for 4 hrs by RT-qPCR analysis; assay type: functional; procedure, shortened: as §1
HeLa = assay: Cytotoxicity against human HeLa cells assessed as reduction in cell viability incubated for 24 hrs by LDH release assay; assay type: toxicity, cell-based
Procedure, shortened: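 HeLa cells in DMEM with 10% FBS, treated at 70–80% confluence with 25, 50 and 100 μM for 24 h. LDH in supernatant measured by 30 min reaction at room temperature, then stop solution and absorbance at 490 nm. Controls: 2% Triton X-100 (maximum), medium only, DMSO vehicle. Three independent experiments.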

[7] = system: Staphylococcus epidermidis; assay: Bactericidal activity against methicillin-resistant Staphylococcus epidermidis ATCC 35984 planktonic cells assessed as planktonic eradication incubated for 24 hrs followed by incubation for overnight in fresh medium by Calgary biofilm device assay; assay type: functional
Procedure, shortened: (§3)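 Calgary biofilm device. Biofilms grown 24 h at 37 °C in TSB with 0.5% glucose, then challenged 24 h with twofold compound dilutions. 20 μL of challenge medium transferred into fresh TSB with 0.5% glucose and incubated overnight at 37 °C. MBC is the concentration with no visible turbidity. At least three independent experiments.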

Staphylococcus aureus [8] = assay: Induction of iron starvation in methicillin-resistant Staphylococcus aureus BAA-1707 biofilms assessed as upregulation of sbnC gene expression at 1/10XMBEC incubated for 4 hrs by RT-qPCR analysis; assay type: functional; procedure, shortened: as §1
Staphylococcus aureus [9] = assay: Antibacterial activity against methicillin-resistant Staphylococcus aureus BAA-1707 assessed as bacterial growth inhibition incubated for 16 hrs by broth microdilution susceptibility test; assay type: functional
Procedure, shortened: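 CLSI broth microdilution with 11 twofold dilutions (0.05–50 μM). About 10^5 cells per well from a log-phase culture. DMSO vehicle up to 0.5% v/v. At least three independent experiments.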

Enterococcus faecium [10] = assay: Bactericidal activity against methicillin-resistant vancomycin-resistant Enterococcus faecium ATCC 700221 planktonic cells assessed as planktonic eradication incubated for 24 hrs followed by incubation for overnight in fresh medium by Calgary biofilm device assay; assay type: functional; procedure, shortened: as §3
[11] = system: Mycobacterium tuberculosis; assay: Antibacterial activity against Mycobacterium tuberculosis CDC1551 assessed as bacterial growth inhibition incubated for 5 days by luminescence based analysis; assay type: functional; settings: CDC1551, 120 h, time 5 day
Procedure, shortened: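 Bioluminescent Mtb-lux CDC1551 reporter grown in Middlebrook 7H9 with 0.05% Tween 80, 10% OADC and kanamycin to OD600 0.4–0.8, then diluted to OD600 0.02. Added to twofold drug dilutions (0.003–200 μM). Incubated 5 days at 37 °C, 5% CO2. Luminescence read against 1% DMSO and 10 μM rifampicin controls to give % growth inhibition. MIC taken from a modified Gompertz fit.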

Staphylococcus aureus [12] = assay: Antibiofilm activity against methicillin-resistant Staphylococcus aureus BAA-44 biofilms assessed as biofilm eradication incubated for 24 hrs followed by incubation for 24 hrs in fresh medium by Calgary biofilm device assay; assay type: functional; procedure, shortened: as §2
Staphylococcus aureus [13] = assay: Induction of iron starvation in methicillin-resistant Staphylococcus aureus BAA-1707 biofilms assessed as upregulation of sfaA gene expression at 1/10XMBEC incubated for 4 hrs by RT-qPCR analysis; assay type: functional; procedure, shortened: as §1
Enterococcus faecalis [14] = assay: Antibiofilm activity against Enterococcus faecalis OG1RF ATCC 47077 biofilms assessed as biofilm eradication incubated for 24 hrs followed by incubation for 24 hrs in fresh medium by Calgary biofilm device assay; assay type: functional
Procedure, shortened: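 Calgary biofilm device. Biofilms grown 24 h at 37 °C in BHI from mid-log culture diluted 1000-fold. Pegs washed and then challenged 24 h with twofold serial dilutions. Pegs moved to fresh BHI for 24 h recovery. MBEC = lowest concentration leaving no turbidity; at least three independent experiments.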

Erythrocyte = assay: Hemolytic activity against human RBC at 200 uM measured after 1 hr; assay type: toxicity, cell-based
Procedure, shortened: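 2% hRBCs exposed to compound at 200 μM final, added from DMSO stock, for 1 h at 37 °C. Supernatant OD read at 405 nm. Hemolysis normalized between DMSO (0%) and Triton X (100%); three independent experiments.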

Staphylococcus aureus [15] = assay: Bactericidal activity against methicillin-resistant Staphylococcus aureus BAA-1707 planktonic cells assessed as planktonic eradication incubated for 24 hrs followed by incubation for overnight in fresh medium by Calgary biofilm device assay; assay type: functional; procedure, shortened: as §3
Enterococcus faecalis [16] = assay: Antibacterial activity against Enterococcus faecalis OG1RF ATCC 47077 assessed as bacterial growth inhibition incubated for 16 hrs by broth microdilution susceptibility test; assay type: functional
HepG2 = assay: Cytotoxicity against human HepG2 cells assessed as reduction in cell viability […] by Alamar blue assay; assay type: toxicity, cell-based
Staphylococcus aureus [17] = assay: Induction of iron starvation in methicillin-resistant Staphylococcus aureus BAA-1707 biofilms assessed as upregulation of sfaA gene expression at 1 uM incubated for 4 hrs by RT-qPCR analysis; assay type: functional; procedure, shortened: as §1
Enterococcus faecalis [18] = assay: Bactericidal activity against […] Enterococcus faecalis OG1RF ATCC 47077 planktonic cells assessed as planktonic eradication incubated for 24 hrs followed by incubation for overnight in fresh medium by Calgary biofilm device assay; assay type: functional
Procedure, shortened: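 Calgary biofilm device in BHI. Biofilms grown 24 h at 37 °C and challenged 24 h with twofold compound dilutions. Challenge medium subcultured 1:10 into fresh BHI overnight at 37 °C. MBC is the concentration with no turbidity. At least three independent experiments.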

Enterococcus faecium [19] = assay: Antibiofilm activity against methicillin-resistant vancomycin-resistant Enterococcus faecium ATCC 700221 biofilms assessed as biofilm eradication incubated for 24 hrs followed by incubation for 24 hrs in fresh medium by Calgary biofilm device assay; assay type: functional; procedure, shortened: as §2
Staphylococcus aureus [20] = assay: Induction of iron starvation in methicillin-resistant Staphylococcus aureus BAA-1707 biofilms assessed as upregulation of isdB gene expression at 1 uM incubated for 4 hrs by RT-qPCR analysis; assay type: functional; procedure, shortened: as §1
[21] = Binding affinity to Fe2+ assessed as compound-Fe2+ complex formation by UV-vis spectroscopy

With `Oc1c(Br)c(Cl)c(Br)c2nc3ccccc3nc12` the Activity (Staphylococcus aureus [1]) was “Active”, the MBEC [2] was 25 µM and the Activity (Staphylococcus aureus [3]) was “Active”. For the same compound, the Activity (Staphylococcus aureus [4]) was “Active”, the IC50 (J774) was over 200 µM and the MIC [5] was 6.25 µM (≈ 2.43 µg/mL). The Activity (Staphylococcus aureus [6]) was “Active”, the IC50 (HeLa) was over 100 µM and the MBC [7] was 12.5 µM (≈ 4.86 µg/mL). The Activity (Staphylococcus aureus [8]) was “Active”, the MIC (Staphylococcus aureus [9]) was 0.15 µM (≈ 0.0583 µg/mL) and the MBC (Enterococcus faecium [10]) was 4.69 µM (≈ 1.82 µg/mL). For the same compound, the MIC [11] was 4.37 µM (≈ 1.7 µg/mL), the MBEC (Staphylococcus aureus [12]) was 75 µM and the Activity (Staphylococcus aureus [13]) was “Active”. For the same compound, the MBEC (Enterococcus faecalis [14]) was over 200 µM, the Activity (Erythrocyte) was “<= 1%” and the MBC (Staphylococcus aureus [15]) was 50 µM (≈ 19.4 µg/mL). For the same compound, the MIC (Enterococcus faecalis [16]) was 3.13 µM (≈ 1.22 µg/mL), the IC50 (HepG2) was over 200 µM and the Activity (Staphylococcus aureus [17]) was “Active”. For the same compound, the MBC (Enterococcus faecalis [18]) was 75 µM (≈ 29.1 µg/mL), the MBEC (Enterococcus faecium [19]) was 2.35 µM and the Activity (Staphylococcus aureus [20]) was “Active”. The Activity [21] was “Active”.
